As usually defined, the IC50 is the concentration needed to halve the response being measured. For orientation: EC50 means the concentration giving half of the maximal effect. For orientation: AC50 means the midpoint of the concentration-response curve, whichever way the signal moves.

The values below come from ChEMBL document CHEMBL1157307, “Bioassay for the identification of natural product-based activators of peroxisome proliferator-activated receptor-gamma (PPARgamma): the marine sponge metabolite psammaplin A activates PPARgamma and induces apoptosis in human breast tumor cells” (J Nat Prod, 2006).

Calls of active or inactive are those of the source. The rule behind the calls is not given here.

In assay [1] the test system is MCF7. Kind of assay: Induction of apoptosis in human MCF7 cells assessed as chromosome fragmentation at 30 uM by fluorescent microscopy. The note with it: TDE = time-dependent effect. In kind it is functional, cell-based.
Assay [2] addresses T1, Peroxisome proliferator-activated receptor gamma (Homo sapiens) (UniProt P37231).
T1 sequence (whole entry): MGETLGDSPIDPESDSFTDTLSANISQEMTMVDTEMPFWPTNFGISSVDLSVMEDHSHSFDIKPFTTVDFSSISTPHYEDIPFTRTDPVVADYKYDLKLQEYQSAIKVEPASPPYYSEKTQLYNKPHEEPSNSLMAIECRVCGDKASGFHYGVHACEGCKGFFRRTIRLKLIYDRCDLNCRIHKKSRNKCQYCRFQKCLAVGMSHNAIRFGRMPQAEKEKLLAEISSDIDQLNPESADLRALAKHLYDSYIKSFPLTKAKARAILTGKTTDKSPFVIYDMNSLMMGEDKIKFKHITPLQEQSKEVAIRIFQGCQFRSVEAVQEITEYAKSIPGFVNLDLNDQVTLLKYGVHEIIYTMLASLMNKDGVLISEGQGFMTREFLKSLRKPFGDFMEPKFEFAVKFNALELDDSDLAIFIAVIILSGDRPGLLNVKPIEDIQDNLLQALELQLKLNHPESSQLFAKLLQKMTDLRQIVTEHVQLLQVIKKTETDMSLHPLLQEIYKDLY
Kind of assay: Activation of GAL4 fused human PPARgamma ligand binding domain transfected in african green monkey CV1 cells at 10 uM by CAT reporter assay. The note with it: CV-1. In kind it is cell-based. For orientation: In a reporter assay the amount or activity of a reporter protein is the signal.

In assay [3] the target is T1, Peroxisome proliferator-activated receptor gamma (Homo sapiens). The assay is described as follows: Activation of PPARgamma transfected in human MDA-MB-231 cells at 100 to 300 uM after 48 hrs by luciferase reporter gene assay. The format is cell-based. A digest of the protocol:
(§1)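 MCF-7 or MDA-MB-231 cells grown in DMEM/F12 with 10% FCS at 37 °C, 5% CO2. Electroporated with pPPRE-aP2-tk-luc reporter (50 µg/mL) plus rat PPARγ construct pCMV-rPPARγ (10 µg/mL). Seeded 20,000 cells/well and left 20 h. Compound added in serum-free medium for 24 or 48 h. Cells lysed and luciferase read. Runs done in triplicate or quadruplicate.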

Assay [4] has the same target. The assay is described as follows: Activation of PPARgamma transfected in human MCF7 cells at 100 to 300 uM after 48 hrs by luciferase reporter gene assay. The format is cell-based. The method in brief: as §1
Assay [5] relates to MCF7. The assay is described as follows: Induction of apoptosis in human MCF7 cells assessed as chromosome fragmentation at 10 uM after 16 hrs by fluorescent microscopy. In kind it is functional, cell-based. The method in brief:
(§2)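 MCF-7 cells seeded at 80,000/well on coverslips and grown 16 h. Compound added (10 µM final) in an equal volume of serum-free medium; 30 nM taxol as control. After 4, 8 or 16 h, cells fixed in MeOH, washed in PBS and mounted in DAPI. Fragmented nuclei scored by fluorescence at 400×.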

In assay [6] the target is T1, Peroxisome proliferator-activated receptor gamma (Homo sapiens). The assay is described as follows: Activation of PPARgamma transfected in human MCF7 cells at 10 uM after 48 hrs by luciferase reporter gene assay. The format is cell-based. The method in brief:
as §1

For assay [7], the system named is T47D. Kind of assay: Induction of apoptosis in human T47D cells assessed as chromosome fragmentation at 10 uM after 16 hrs by fluorescent microscopy.
Assay [8] relates to T47D. Kind of assay: Induction of apoptosis in human T47D cells assessed as chromosome fragmentation at 10 uM after 8 hrs by fluorescent microscopy.
The test system of assay [9] is MCF7. Kind of assay: Antiproliferative activity against human MCF7 cells at 30 uM after 8 hrs by neutral red method. In kind it is functional. A digest of the protocol: (§3)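 Short exposure: MCF-7 cells treated at 3, 10 or 30 µM for 1, 2, 4 or 8 h. Then washed twice with serum-free medium and grown 96 h in medium with 10% FCS, compound-free. Neutral red absorbance at 540 nm, corrected at 630 nm. Triplicate.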

Assay [10] is described as follows: Inhibition of HDAC by cell-free enzyme assay.
The test system of assay [11] is MCF7. The assay is described as follows: Induction of apoptosis in human MCF7 cells assessed as chromosome fragmentation at 10 uM after 8 hrs by fluorescent microscopy. The format is functional, cell-based. A digest of the protocol:
as §2

Assay [12] deals with T2, Peroxisome proliferator-activated receptor gamma (Homo sapiens, UniProt P37231).
T2 sequence (P37231 whole entry): T1 sequence (whole entry)
Kind of assay: Activation of PPARgamma transfected in human MCF7 cells by luciferase reporter gene assay. In kind it is cell-based.

Assay [13] has as its system MCF7. The assay is described as follows: Antiproliferative activity against human MCF7 cells at 10 uM up to 8 hrs by neutral red method. The format is functional, cell-based. A digest of the protocol:
as §3

In assay [14] the target is T1, Peroxisome proliferator-activated receptor gamma (Homo sapiens). The assay is described as follows: Activation of PPARgamma transfected in human MCF7 cells at 10 uM by luciferase reporter gene assay. The format is cell-based. A digest of the protocol: as §1
Assay [15] deals with MCF7. The assay is described as follows: Antiproliferative activity against human MCF7 cells by neutral red method. In kind it is functional, cell-based. A digest of the protocol:
(§4)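 MCF-7 cells plated as for the reporter assay (20,000/well, 20 h), then exposed 48 h to compound added in serum-free DMEM/F12. Viability read by neutral red uptake as absorbance at 540 nm, corrected at 630 nm. Triplicate, mean ± SD.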

For assay [16], the system named is MCF7. Kind of assay: Antiproliferative activity against human MCF7 cells at 10 uM after 48 hrs by neutral red method. The format is functional. The method in brief:
as §4

For another assay, the system named is NCI-H1299. Kind of assay: Activation of p21 promoter in human H1299 cells by reporter assay. In kind it is functional, cell-based.

As to `CC(=O)O[C@H]1C(=O)[C@@]2(C)[C@H]([C@H](OC(=O)c3ccccc3)[C@]3(O)C[C@H](OC(=O)[C@H](O)[C@@H](NC(=O)c4ccccc4)c4ccccc4)C(C)=C1C3(C)C)[C@]1(OC(C)=O)CO[C@@H]1C[C@@H]2O`, in the assay on MCF7 [1], the Activity entry is “tde”.
With `CC1(COc2ccc(CC3SC(=O)NC3=O)cc2)CCCCC1` (configuration not stated), the outcome in assay [2] was Active.
Take `COc1ccc2c(c1)c(CC(=O)O)c(C)n2C(=O)c1ccc(Cl)cc1`: the result in assay [3] and in assay [4] was inactive.
`O=C(NCCSSCCNC(=O)/C(Cc1ccc(O)c(Br)c1)=N/O)/C(Cc1ccc(O)c(Br)c1)=N/O` [PSAMMAPLIN A]: the outcome (with MCF7 [5]; in assay [6]; in the assay with T47D [7]; with T47D [8]; in the assay on MCF7 [11]; in assay [14]) was Active. The values for the Activity in the assay with MCF7 [9] and with MCF7 [16] were 36% and 62%, respectively. Besides, the IC50 in assay [10] amounted to 0.0042 µM; in the assay on MCF7 [15] it was 5 µM. This compound also returned an EC50 in assay [12] of 5.7 µM. Also, the result with MCF7 [13] was inactive. Also, the AC50 in the assay on NCI-H1299 is 7.5 µM.
